Active and inactive are the calls of the source. The calls are words filed in the database; no cut-off is given here.
Key:
[1] = system: Quadruplex DNA [UNDEFINED MUTATION]; test: Effect on confirmation of telomeric Htg24 G-quadruplex DNA A8G mutant (unknown origin) assessed as hybrid topology at 5 uM at pH 7.4 by circular dichroism analysis; type: nucleic-acid assay; conditions: Homo sapiens
Procedure, shortened: (§1)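 CD spectra recorded on G4-DNA and ligand, each at 5 μM, in 10 mM Tris-HCl, pH 7.4, with 60 mM KCl. Scan range 220–340 nm in a 1 mm quartz cuvette, 1 nm bandwidth and step, 0.5 s/point. Each spectrum is the average of three scans.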

[2] = system: Quadruplex DNA [UNDEFINED MUTATION]; test: Effect on confirmation of telomeric Htg24 G-quadruplex DNA T12G mutant (unknown origin) assessed as hybrid topology at 5 uM at pH 7.4 by circular dichroism analysis; type: nucleic-acid assay; conditions: Homo sapiens; procedure, shortened: as §1
[3] = system: Quadruplex DNA [UNDEFINED MUTATION]; test: Binding affinity to telomeric Htg24 G-quadruplex DNA G3A mutant (unknown origin) assessed as negative fluorescence signal at 5 uM under pH condition 7.4 by fluorescence titration analysis; type: nucleic-acid assay; conditions: Homo sapiens
Procedure, shortened: (§2)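 Ligand held at 5 μM and mixed with each Htg24 point mutant in Tris-HCl buffer containing 60 mM KCl, pH 7.4. Fluorescence was read, and the signal change was computed as (F mutant − F wild type)/F wild type.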

[4] = system: Quadruplex DNA [UNDEFINED MUTATION]; test: Binding affinity to telomeric Htg24 G-quadruplex DNA G23A mutant (unknown origin) assessed as fluorescence signal at 5 uM under pH condition 7.4 by fluorescence titration analysis; type: nucleic-acid assay; conditions: Homo sapiens; procedure, shortened: as §2
Quadruplex DNA [5] = test: Binding affinity to telomeric Htg24 G-quadruplex DNA (unknown origin) assessed as fold increase in fluorescence signal at 5 uM under pH condition 7.4 by fluorescence method; type: nucleic-acid assay
Procedure, shortened: (§3)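 Ligand 5 μM with each nucleic acid at 15 μM in 10 mM Tris-HCl pH 7.4, 60 mM KCl; emission enhancement expressed as F/F0 against ligand without DNA.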

[6] = system: Quadruplex DNA [UNDEFINED MUTATION]; test: Binding affinity to telomeric Htg24 G-quadruplex DNA G3C mutant (unknown origin) assessed as negative fluorescence signal at 5 uM under pH condition 7.4 by fluorescence titration analysis; type: nucleic-acid assay; conditions: Homo sapiens; procedure, shortened: as §2
HeLa [7] = test: Antiproliferative activity against human HeLa cells assessed as reduction in cell viability […] by MTT assay; type: functional, cell-based
MCF7 = test: Antiproliferative activity against human MCF7 cells assessed as reduction in cell viability […] by MTT assay; type: functional, cell-based
[8] = system: Quadruplex DNA [UNDEFINED MUTATION]; test: Binding affinity to telomeric Htg24 G-quadruplex DNA G17T mutant (unknown origin) assessed as negative fluorescence signal at 5 uM under pH condition 7.4 by fluorescence titration analysis; type: nucleic-acid assay; conditions: Homo sapiens
Procedure, shortened: (§4)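 Ligand 5 μM mixed with wild-type or point-mutant Htg24 in Tris-HCl buffer with 60 mM KCl; signal change calculated as (F mutant − F wild type)/F wild type.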

[9] = system: Quadruplex DNA [UNDEFINED MUTATION]; test: Binding affinity to telomeric Htg24 G-quadruplex DNA G23T mutant (unknown origin) assessed as fluorescence signal at 5 uM under pH condition 7.4 by fluorescence titration analysis; type: nucleic-acid assay; conditions: Homo sapiens; procedure, shortened: as §2
HeLa [10] = test: Downregulation of hTERT mRNA expression in human HeLa cells at 5 to 20 uM by qRT-PCR analysis; type: functional, cell-based; conditions: dose 5-20 µM
Procedure, shortened: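 HeLa cells were treated with graded compound concentrations, then incubated 36 h. RNA was extracted with Trizol/chloroform, reverse transcribed and quantified by qRT-PCR. GAPDH served as internal control, with relative expression by the ΔΔCt method; three independent experiments, mean ± SD.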

Quadruplex DNA [11] = test: Binding affinity to telomeric Htg24 G-quadruplex DNA (unknown origin) assessed as compound-DNA complex stoichiometry ratio of 1:1 by Job's plot analysis; type: nucleic-acid assay
[12] = system: Quadruplex DNA [UNDEFINED MUTATION]; test: Binding affinity to telomeric Htg24 G-quadruplex DNA G21T mutant (unknown origin) assessed as strong fluorescence signal at 5 uM under pH condition 7.4 by fluorescence titration analysis; type: nucleic-acid assay; conditions: Homo sapiens; procedure, shortened: as §2
[13] = system: Quadruplex DNA [UNDEFINED MUTATION]; test: Binding affinity to telomeric Htg24 G-quadruplex DNA T6G mutant (unknown origin) assessed as negative fluorescence signal at 5 uM under pH condition 7.4 by fluorescence titration analysis; type: nucleic-acid assay; conditions: Homo sapiens; procedure, shortened: as §2
i-motif DNA = test: Binding affinity to promoter i-motif DNA (unknown origin) assessed as fluorescence signal at 5 uM under pH condition 7.4 by fluorescence method; type: nucleic-acid assay; procedure, shortened: as §3
[14] = system: Quadruplex DNA [UNDEFINED MUTATION]; test: Binding affinity to telomeric Htg24 G-quadruplex DNA G15T mutant (unknown origin) assessed as fluorescence signal at 5 uM under pH condition 7.4 by fluorescence titration analysis; type: nucleic-acid assay; conditions: Homo sapiens
[15] = system: Quadruplex DNA [UNDEFINED MUTATION]; test: Binding affinity to telomeric Htg24 G-quadruplex DNA G16A mutant (unknown origin) assessed as negative fluorescence signal at 5 uM under pH condition 7.4 by fluorescence titration analysis; type: nucleic-acid assay; conditions: Homo sapiens; procedure, shortened: as §4
[16] = system: Quadruplex DNA [UNDEFINED MUTATION]; test: Binding affinity to telomeric Htg24 G-quadruplex DNA G22C mutant (unknown origin) assessed as negative fluorescence signal at 5 uM under pH condition 7.4 by fluorescence titration analysis; type: nucleic-acid assay; conditions: Homo sapiens; procedure, shortened: as §2
[17] = system: Quadruplex DNA [UNDEFINED MUTATION]; test: Effect on confirmation of telomeric Htg24 G-quadruplex DNA G22A mutant (unknown origin) assessed as hybrid topology at 5 uM at pH 7.4 by circular dichroism analysis; type: nucleic-acid assay; conditions: Homo sapiens; procedure, shortened: as §1
Quadruplex DNA [18] = test: Binding affinity to G4 quadruplex DNA in human HeLa cells assessed as increase in number of BG4 foci at 10 to 20 uM; type: cell-based; conditions: dose 10-20 µM
Quadruplex DNA [19] = test: Binding affinity to c-myc promoter G-quadruplex DNA Pu27 (unknown origin) assessed as dissociation constant by isothermal titration calorimetric analysis; type: nucleic-acid assay
Procedure, shortened: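 ITC at 25 °C: DNA preannealed at 95 °C for 5 min, cooled and held at 4 °C overnight, in 25 mM KH2PO4, 60 mM KCl, pH 7.4, 0.5% DMSO. DNA 10 μM in cell, ligand 500 μM in syringe; 19 injections of 4 s, 150 s apart, 750 rpm stirring; blank heat subtracted before model fitting.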

HeLa [20] = test: Induction of cellular senescence in human HeLa cells assessed as positive SA-beta-Gal cells at 0.5 to 4 uM incubated for 18 days by inverted fluorescence microscopic analysis; type: functional, cell-based; conditions: dose 0.5-4 µM, time 18.0 day
Procedure, shortened: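 HeLa cells were exposed to compound for 18 days, with drug-containing medium replaced every three days. Cells were then fixed 15 min at room temperature and stained for β-galactosidase at 37 °C overnight. Stained cells were examined under an inverted microscope.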

Quadruplex DNA [21] = test: Binding affinity to wild type telomeric Htg24 G-quadruplex DNA (unknown origin) assessed as antiparallel structure at 5 uM under pH condition 7.4 with 60 mM K+ ion by CD spectra analysis; type: nucleic-acid assay; procedure, shortened: as §1
[22] = target: Telomerase reverse transcriptase (Homo sapiens) (UniProt O14746); test: Inhibition of telomerase in human HeLa cells incubated for 36 hrs by TRAP assay; type: cell-based; conditions: dose 1-20 µM
Procedure, shortened: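 HeLa cells were treated with ligand for 36 h, and 10^6 cells were lysed in CHAPS buffer on ice for 30 min. Extract protein (10–750 ng/ml) was extended with TS primer in TRAP buffer (pH 8.3) at 30 °C for 30 min, then heat-inactivated at 95 °C. Products were PCR-amplified for 33 cycles, resolved on 10% native PAGE and stained with SYBR Gold.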

Quadruplex DNA [23] = test: Binding affinity to telomeric Htg24 G-quadruplex DNA (unknown origin) assessed as decrease in peak intensity at guanine base G15 at 5 uM under pH condition 7.4 by spectrophotometric titration analysis; type: nucleic-acid assay
[24] = system: Quadruplex DNA [UNDEFINED MUTATION]; test: Binding affinity to telomeric Htg24 G-quadruplex DNA G5C mutant (unknown origin) assessed as negative fluorescence signal at 5 uM under pH condition 7.4 by fluorescence titration analysis; type: nucleic-acid assay; conditions: Homo sapiens; procedure, shortened: as §2

Chain of Telomerase reverse transcriptase (Homo sapiens) (O14746 whole entry): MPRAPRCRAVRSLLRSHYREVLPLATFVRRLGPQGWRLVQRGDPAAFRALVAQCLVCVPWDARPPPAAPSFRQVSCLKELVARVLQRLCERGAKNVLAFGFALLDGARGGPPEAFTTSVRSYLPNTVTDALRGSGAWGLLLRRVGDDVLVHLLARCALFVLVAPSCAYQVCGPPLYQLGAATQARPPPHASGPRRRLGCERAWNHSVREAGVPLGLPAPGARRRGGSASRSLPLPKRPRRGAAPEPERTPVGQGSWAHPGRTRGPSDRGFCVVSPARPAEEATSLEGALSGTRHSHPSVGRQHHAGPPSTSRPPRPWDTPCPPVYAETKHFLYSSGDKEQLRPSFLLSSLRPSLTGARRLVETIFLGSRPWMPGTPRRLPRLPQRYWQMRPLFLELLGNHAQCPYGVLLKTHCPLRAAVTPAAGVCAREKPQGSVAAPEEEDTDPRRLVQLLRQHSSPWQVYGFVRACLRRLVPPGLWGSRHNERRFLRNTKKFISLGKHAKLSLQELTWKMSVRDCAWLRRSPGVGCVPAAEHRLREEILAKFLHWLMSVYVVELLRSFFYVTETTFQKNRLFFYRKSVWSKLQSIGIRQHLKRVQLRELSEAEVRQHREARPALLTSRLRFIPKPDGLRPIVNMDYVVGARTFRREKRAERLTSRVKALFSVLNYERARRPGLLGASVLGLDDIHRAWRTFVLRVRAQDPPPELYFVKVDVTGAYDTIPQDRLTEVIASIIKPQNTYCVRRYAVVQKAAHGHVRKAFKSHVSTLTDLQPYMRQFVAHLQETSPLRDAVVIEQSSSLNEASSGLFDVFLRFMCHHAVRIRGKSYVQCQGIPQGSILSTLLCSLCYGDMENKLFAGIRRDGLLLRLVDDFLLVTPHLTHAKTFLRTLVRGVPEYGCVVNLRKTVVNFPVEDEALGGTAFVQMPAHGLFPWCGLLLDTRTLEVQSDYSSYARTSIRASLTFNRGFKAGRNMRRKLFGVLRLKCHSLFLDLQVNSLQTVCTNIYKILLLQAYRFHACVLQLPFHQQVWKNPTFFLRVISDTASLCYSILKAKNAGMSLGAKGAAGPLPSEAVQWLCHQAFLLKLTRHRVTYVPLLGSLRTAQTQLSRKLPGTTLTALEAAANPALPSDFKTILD

CN(C)c1ccc(/C=C/c2cc(/C=C3\Sc4ccccc4N3CCCN3CCOCC3)c3ccccc3[n+]2C)cc1.[I-]
Activity [1]: Active | Activity [2]: Active | Activity [3]: Active | Activity [4]: inactive | fold change (FC) (Quadruplex DNA [5]): 120 | Activity [6]: Active | IC50 (HeLa [7]): 16.3 µM | IC50 (MCF7): 14.5 µM | Activity [8]: Active | Activity [9]: inactive | Activity (HeLa [10]): Active | Activity (Quadruplex DNA [11]): Active | Activity [12]: Active | Activity [13]: Active | fold change (FC) (i-motif DNA): 1 | Activity [14]: inactive | Activity [15]: Active | Activity [16]: Active | Activity [17]: Active | Activity (Quadruplex DNA [18]): Active | Kd (Quadruplex DNA [19]): 3.27 µM | Activity (HeLa [20]): Active | Activity (Quadruplex DNA [21]): Active | inhibition [22]: Dose-Dependent Effect | Activity (Quadruplex DNA [23]): Active | Activity [24]: Active

From ChEMBL document CHEMBL4834396, “Molecular Recognition and Imaging of Human Telomeric G-Quadruplex DNA in Live Cells: A Systematic Advancement of Thiazole Orange Scaffold To Enhance Binding Specificity and Inhibition of Gene Expression” (J Med Chem, 2021)
